Experimental data reported in ChEMBL document CHEMBL3856258, “Phosphonate-based irreversible inhibitors of human γ-glutamyl transpeptidase (GGT). GGsTop is a non-toxic and highly selective inhibitor with critical electrostatic interaction with an active-site residue Lys562 for enhanced inhibitory activity” (Bioorg Med Chem, 2016).

Tests used:
[1] = Cytotoxicity against CHL cells assessed as growth rate at 33.8 ug/ml preincubated for 6 hrs followed by 18 hrs incubation in fresh medium in presence of S9 fraction by MTT assay relative to control; format: toxicity, cell-based, Cricetulus griseus; conditions: chinese hamster, read-out: Activity
Salmonella typhimurium [2] = assay: Genotoxicity in Salmonella typhimurium TA98 assessed as number of revertant colonies per plate at 61.7 ug/plate after 20 mins in absence of S9 fraction by Ames test (reference value: 21); format: toxicity, organism-based; conditions: salmonella enterica subsp. enterica serovar typhimurium
Salmonella typhimurium [3] = assay: Genotoxicity in Salmonella typhimurium TA100 assessed as number of revertant colonies per plate at 20.6 ug/plate after 20 mins in presence of S9 fraction by Ames test (reference value: 142); format: toxicity, organism-based; conditions: salmonella enterica subsp. enterica serovar typhimurium
[4] = Cytotoxicity against CHL cells assessed as growth rate at 1320 ug/ml after 24 hrs in absence of S9 fraction by MTT assay relative to control; format: toxicity, cell-based, Cricetulus griseus; conditions: chinese hamster, read-out: Activity
Salmonella typhimurium [5] = assay: Genotoxicity in Salmonella typhimurium TA100 assessed as number of revertant colonies per plate at 5000 ug/plate after 20 mins in presence of S9 fraction by Ames test (reference value: 142); format: toxicity, organism-based; conditions: salmonella enterica subsp. enterica serovar typhimurium
Salmonella typhimurium [6] = assay: Genotoxicity in Salmonella typhimurium TA1535 assessed as number of revertant colonies per plate at 1667 ug/plate after 20 mins in absence of S9 fraction by Ames test (reference value: 15); format: toxicity, organism-based; conditions: salmonella enterica subsp. enterica serovar typhimurium
Salmonella typhimurium [7] = assay: Genotoxicity in Salmonella typhimurium TA1535 assessed as number of revertant colonies per plate at 20.6 ug/plate after 20 mins in presence of S9 fraction by Ames test (reference value: 13); format: toxicity, organism-based; conditions: salmonella enterica subsp. enterica serovar typhimurium
[8] = Cytotoxicity against CHL cells assessed as chromatid gap at 3300 ug/ml preincubated for 6 hrs followed by 18 hrs incubation in fresh medium in absence of S9 fraction by Giemsa-staining-based microscopic analysis; format: toxicity, cell-based, Cricetulus griseus; conditions: chinese hamster
[9] = Cytotoxicity against CHL cells assessed as structural aberrations at 3300 ug/ml preincubated for 6 hrs followed by 18 hrs incubation in fresh medium in absence of S9 fraction by Giemsa-staining-based microscopic analysis; format: toxicity, cell-based, Cricetulus griseus; conditions: chinese hamster
Salmonella typhimurium [10] = assay: Genotoxicity in Salmonella typhimurium TA98 assessed as number of revertant colonies per plate at 185 ug/plate after 20 mins in absence of S9 fraction by Ames test (reference value: 21); format: toxicity, organism-based; conditions: salmonella enterica subsp. enterica serovar typhimurium
Escherichia coli [11] = assay: Genotoxicity in Escherichia coli WP2uvrA assessed as number of revertant colonies per plate at 556 ug/plate after 20 mins in presence of S9 fraction by Ames test (reference value: 26); format: toxicity; conditions: s9, 20 min
[12] = Cytotoxicity against CHL cells assessed as growth rate at 13.5 ug/ml preincubated for 6 hrs followed by 18 hrs incubation in fresh medium in absence of S9 fraction by MTT assay relative to control; format: toxicity, cell-based, Cricetulus griseus; conditions: chinese hamster, read-out: Activity
Escherichia coli [13] = assay: Genotoxicity in Escherichia coli WP2uvrA assessed as number of revertant colonies per plate at 20.6 ug/plate after 20 mins in absence of S9 fraction by Ames test (reference value: 24); format: toxicity; conditions: s9, 20 min
Salmonella typhimurium [14] = assay: Genotoxicity in Salmonella typhimurium TA100 assessed as number of revertant colonies per plate at 556 ug/plate after 20 mins in absence of S9 fraction by Ames test (reference value: 123); format: toxicity, organism-based; conditions: salmonella enterica subsp. enterica serovar typhimurium
Salmonella typhimurium [15] = assay: Genotoxicity in Salmonella typhimurium TA98 assessed as number of revertant colonies per plate at 556 ug/plate after 20 mins in absence of S9 fraction by Ames test (reference value: 21); format: toxicity, organism-based; conditions: salmonella enterica subsp. enterica serovar typhimurium
[16] = Cytotoxicity against CHL cells assessed as structural aberrations at 1650 ug/ml preincubated for 6 hrs followed by 18 hrs incubation in fresh medium in absence of S9 fraction by Giemsa-staining-based microscopic analysis; format: toxicity, cell-based, Cricetulus griseus; conditions: chinese hamster
[17] = Cytotoxicity against CHL cells assessed as number of cells with numerical aberrations at 3300 ug/ml preincubated for 6 hrs followed by 18 hrs incubation in fresh medium in absence of S9 fraction by Giemsa-staining-based microscopic analysis relative to control; format: toxicity, cell-based, Cricetulus griseus; conditions: chinese hamster
[18] = Cytotoxicity against CHL cells assessed as structural aberrations at 3300 ug/ml preincubated for 6 hrs followed by 18 hrs incubation in fresh medium in presence of S9 fraction by Giemsa-staining-based microscopic analysis; format: toxicity, cell-based, Cricetulus griseus; conditions: chinese hamster
[19] = Cytotoxicity against CHL cells assessed as growth rate at 33.8 ug/ml preincubated for 6 hrs followed by 18 hrs incubation in fresh medium in absence of S9 fraction by MTT assay relative to control; format: toxicity, cell-based, Cricetulus griseus; conditions: chinese hamster, read-out: Activity
[20] = Cytotoxicity against CHL cells assessed as growth rate at 84.5 ug/ml preincubated for 6 hrs followed by 18 hrs incubation in fresh medium in absence of S9 fraction by MTT assay relative to control; format: toxicity, cell-based, Cricetulus griseus; conditions: chinese hamster, read-out: Activity
Salmonella typhimurium [21] = assay: Genotoxicity in Salmonella typhimurium TA100 assessed as number of revertant colonies per plate at 185 ug/plate after 20 mins in presence of S9 fraction by Ames test (reference value: 142); format: toxicity, organism-based; conditions: salmonella enterica subsp. enterica serovar typhimurium
[22] = Cytotoxicity against CHL cells assessed as chromatid gap at 825 ug/ml preincubated for 6 hrs followed by 18 hrs incubation in fresh medium in absence of S9 fraction by Giemsa-staining-based microscopic analysis; format: toxicity, cell-based, Cricetulus griseus; conditions: chinese hamster
[23] = Cytotoxicity against human CCD-1059SK cells assessed as reduction in cell viability up to 1 mM after 24 hrs by neutral red method; format: toxicity, cell-based
Method in brief: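 CCD-1059SK skin fibroblasts, passages 10–20, grown in DMEM with 10% FBS at 37 °C under 5% CO2. Pre-incubated 24 h after plating, then exposed 24 h to 0, 10, 100 or 1000 µM, diluted into medium from distilled water. Viability read by Neutral Red assay.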

Salmonella typhimurium [24] = assay: Genotoxicity in Salmonella typhimurium TA1537 assessed as number of revertant colonies per plate at 185 ug/plate after 20 mins in presence of S9 fraction by Ames test (reference value: 15); format: toxicity, organism-based; conditions: salmonella enterica subsp. enterica serovar typhimurium
Salmonella typhimurium [25] = assay: Genotoxicity in Salmonella typhimurium TA1535 assessed as number of revertant colonies per plate at 556 ug/plate after 20 mins in presence of S9 fraction by Ames test (reference value: 13); format: toxicity, organism-based; conditions: salmonella enterica subsp. enterica serovar typhimurium
[26] = Hydrolytic stability of the compound in D2O assessed as formation of monomethyl phosphonate and phenol at 23 degC up to 28 days by 31P NMR spectroscopy; format: physicochemical; conditions: 672 h
Salmonella typhimurium [27] = assay: Genotoxicity in Salmonella typhimurium TA1537 assessed as number of revertant colonies per plate at 1667 ug/plate after 20 mins in absence of S9 fraction by Ames test (reference value: 9); format: toxicity, organism-based; conditions: salmonella enterica subsp. enterica serovar typhimurium
Salmonella typhimurium [28] = assay: Genotoxicity in Salmonella typhimurium TA100 assessed as number of revertant colonies per plate at 556 ug/plate after 20 mins in presence of S9 fraction by Ames test (reference value: 142); format: toxicity, organism-based; conditions: salmonella enterica subsp. enterica serovar typhimurium
[29] = test system: Glutathione hydrolase 1 proenzyme (Homo sapiens), P19440 [K562S]; assay: Inhibition of human GGT K562S mutant expressed in baculovirus infected High Five cells assessed as residual activity up to 1 mM using gamma-Glu-PNA as substrate after 5 mins by spectrophotometric method relative to control; conditions: BTI-TN-5B1-4
Chain of Glutathione hydrolase 1 proenzyme (Homo sapiens), P19440 [K562S] (P19440 whole entry K562S, the tested form may be a part): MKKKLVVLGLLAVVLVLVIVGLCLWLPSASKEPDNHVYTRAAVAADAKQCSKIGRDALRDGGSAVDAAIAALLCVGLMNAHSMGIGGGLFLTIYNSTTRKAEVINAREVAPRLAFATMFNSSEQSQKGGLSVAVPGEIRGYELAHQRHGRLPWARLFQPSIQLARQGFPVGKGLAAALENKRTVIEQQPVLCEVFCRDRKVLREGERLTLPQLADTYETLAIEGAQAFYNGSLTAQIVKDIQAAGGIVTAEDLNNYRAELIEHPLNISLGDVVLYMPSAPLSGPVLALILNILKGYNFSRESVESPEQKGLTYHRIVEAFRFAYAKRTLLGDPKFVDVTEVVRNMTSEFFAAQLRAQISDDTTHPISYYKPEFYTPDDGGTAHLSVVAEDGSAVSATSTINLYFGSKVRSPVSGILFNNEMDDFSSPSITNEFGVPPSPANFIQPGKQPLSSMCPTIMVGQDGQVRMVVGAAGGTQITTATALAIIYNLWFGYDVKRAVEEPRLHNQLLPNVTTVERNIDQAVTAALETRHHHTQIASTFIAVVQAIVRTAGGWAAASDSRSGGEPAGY
Method in brief: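 Soluble N-terminal-truncated (Δ1–27) GGT was secreted by baculovirus-infected High Five cells (4 d, 27 °C) and purified from the medium on Con A and Q Sepharose. Activity was measured in 100 mM Tris-HCl pH 8.0 with 1 mM γ-Glu-PNA and 20 mM Gly-Gly at 37 °C, reading p-nitroaniline release continuously at 410 nm.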

COP(=O)(CCC(N)C(=O)O)Oc1cccc(CC(=O)O)c1 (centres undefined)
viability at 18 h, 33.8 ug/ml [1]: 101%
Activity (Salmonella typhimurium [2]): 23
Activity (Salmonella typhimurium [3]): 139
viability at 24 h, 1320 ug/ml [4]: 92.6%
Activity (Salmonella typhimurium [5]): 125
Activity (Salmonella typhimurium [6]): 11
Activity (Salmonella typhimurium [7]): 11
Activity [8]: 0%
Activity [9]: 1%
Activity (Salmonella typhimurium [10]): 24
Activity (Escherichia coli [11]): 27
viability at 18 h, 13.5 ug/ml [12]: 100%
Activity (Escherichia coli [13]): 26
Activity (Salmonella typhimurium [14]): 118
Activity (Salmonella typhimurium [15]): 29
Activity [16]: 0%
Activity [17]: 0%
Activity [18]: 1%
viability at 18 h, 33.8 ug/ml [19]: 103%
viability at 18 h, 84.5 ug/ml [20]: 102%
Activity (Salmonella typhimurium [21]): 147
Activity [22]: 1%
Activity [23]: Non-Toxic
Activity (Salmonella typhimurium [24]): 12
Activity (Salmonella typhimurium [25]): 12
Stability [26]: Stable
Activity (Salmonella typhimurium [27]): 10
Activity (Salmonella typhimurium [28]): 129
Activity [29]: > 80%
